Values belong to the compound of their own block, whether it stands above or below them. The source made the active and inactive calls. The rule behind the calls is not given here.
Legend:
HOS = assay: Antiproliferative activity against human HOS cells assessed as reduction in cell viability incubated for 24 to 72 hrs by IncuCyte zoom live cell analysis; assay type: functional, cell-based
MG-63 [1] = assay: Induction of apoptosis in human MG63 cells assessed as viable cells at 5 uM measured after 12 hrs by annexin V-propidium iodide staining-based flow cytometry (reference value: 98.11 %); assay type: functional; details: MG-63, 12 h, read-out: Activity
Summary of the method: (§1)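 MG-63 cells were treated at 5 µM for 12, 18 or 24 h, or at 2, 5 or 10 µM for 24 h. Cells were then stained with annexin V-FITC/PI and analysed by flow cytometry for apoptotic populations.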

MG-63 [2] = assay: Antiproliferative activity against human MG63 cells assessed as reduction in cell viability incubated for 24 to 72 hrs by IncuCyte zoom live cell analysis; assay type: functional, cell-based
[3] = target: T1, L-lactate dehydrogenase A chain (Homo sapiens, UniProt P00338); assay: Binding affinity at human LDHA assessed as dissociation constant by isothermal titration calorimetry
Summary of the method: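 Compounds were titrated into hLDHA by isothermal titration calorimetry to obtain Kd.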

MG-63 [4] = assay: Induction of apoptosis in human MG63 cells assessed as early apoptotic cells at 10 uM measured after 24 hrs by annexin V-propidium iodide staining-based flow cytometry (reference value: 0.16 %); assay type: functional; summary of the method: as §1
SAOS-2 = assay: Antiproliferative activity against human Saos2 cells assessed as reduction in cell viability incubated for 24 to 72 hrs by IncuCyte zoom live cell analysis; assay type: functional, cell-based
MG-63 [5] = assay: Induction of apoptosis in human MG63 cells assessed as viable cells at 10 uM measured after 24 hrs by annexin V-propidium iodide staining-based flow cytometry (reference value: 96.30 %); assay type: functional; details: MG-63, 24 h, read-out: Activity; summary of the method: as §1
[6] = target: T1, L-lactate dehydrogenase A chain; assay: Inhibition of LDHA in human MG63 cells assessed as reduction in extracellular acidification rate at 2 to 10 uM incubated for 4 hrs by seahorse XFe96 analyser based assay; assay type: cell-based; details: MG-63
U2OS = assay: Antiproliferative activity against human U2OS cells assessed as reduction in cell viability incubated for 24 to 72 hrs by IncuCyte zoom live cell analysis; assay type: functional, cell-based
MG-63 [7] = assay: Antiproliferative activity against human MG63 cells assessed as reduction in cell viability at 5 uM incubated by IncuCyte zoom live cell analysis; assay type: functional, cell-based; details: TDE = time-dependent effect
Summary of the method: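 MG-63 cells were exposed to 5 µM and imaged over time by IncuCyte Zoom live-cell analysis to follow growth.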

MG-63 [8] = assay: Induction of apoptosis in human MG63 cells assessed as necrotic cells at 5 uM measured after 12 hrs by annexin V-propidium iodide staining-based flow cytometry (reference value: 0.84 %); assay type: functional; summary of the method: as §1
MG-63 [9] = assay: Induction of apoptosis in human MG63 cells assessed as late apoptotic cells at 5 uM measured after 24 hrs by annexin V-propidium iodide staining-based flow cytometry (reference value: 0.91 to 1.44 %); assay type: functional; summary of the method: as §1
MG-63 [10] = assay: Induction of apoptosis in human MG63 cells assessed as necrotic cells at 2 uM measured after 24 hrs by annexin V-propidium iodide staining-based flow cytometry (reference value: 2.10 %); assay type: functional; summary of the method: as §1
MG-63 [11] = assay: Induction of apoptosis in human MG63 cells assessed as viable cells at 2 uM measured after 24 hrs by annexin V-propidium iodide staining-based flow cytometry (reference value: 96.30 %); assay type: functional; details: MG-63, 24 h, read-out: Activity; summary of the method: as §1
[12] = target: T1, L-lactate dehydrogenase A chain; assay: Inhibition of LDHA in human MG63 cells assessed as reduction in lactate formation at 2 to 10 uM incubated for 4 hrs; assay type: cell-based; details: MG-63
Summary of the method: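 MG-63 cells were treated at 2, 5 and 10 µM for 4 h. Lactate was then measured in the culture medium and compared with untreated control, with P < 0.05.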

[13] = target: T1, L-lactate dehydrogenase A chain; assay: Inhibition of human LDHA at 5 uM using NADH and pyruvate by microplate reader based assay relative to control
Summary of the method: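 Recombinant-free description: hLDHA was incubated with pyruvate and NADH plus compound at 5 µM. NADH consumption was followed as the decrease in absorbance at 340 nm on a microplate reader and expressed as inhibitory rate.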

MG-63 [14] = assay: Induction of apoptosis in human MG63 cells assessed as early apoptotic cells at 5 uM measured after 18 hrs by annexin V-propidium iodide staining-based flow cytometry (reference value: 0.14 %); assay type: functional; summary of the method: as §1
MG-63 [15] = assay: Induction of apoptosis in human MG63 cells assessed as viable cells at 5 uM measured after 24 hrs by annexin V-propidium iodide staining-based flow cytometry (reference value: 96.30 to 98.11 %); assay type: functional; details: MG-63, 24 h, read-out: Activity; summary of the method: as §1
MG-63 [16] = assay: Induction of apoptosis in human MG63 cells assessed as early apoptotic cells at 5 uM measured after 12 hrs by annexin V-propidium iodide staining-based flow cytometry (reference value: 0.14 %); assay type: functional; summary of the method: as §1
[17] = target: T1, L-lactate dehydrogenase A chain; assay: Inhibition of human LDHA using NADH and pyruvate by microplate reader based assay
Summary of the method: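 hLDHA activity was measured with pyruvate and NADH across full dose-response to give EC50. The read-out was the decline in absorbance at 340 nm on a microplate reader.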

MG-63 [18] = assay: Induction of apoptosis in human MG63 cells assessed as necrotic cells at 5 uM measured after 18 hrs by annexin V-propidium iodide staining-based flow cytometry (reference value: 0.84 %); assay type: functional; summary of the method: as §1
MG-63 [19] = assay: Induction of apoptosis in human MG63 cells assessed as late apoptotic cells at 2 uM measured after 24 hrs by annexin V-propidium iodide staining-based flow cytometry (reference value: 1.44 %); assay type: functional; summary of the method: as §1
MG-63 [20] = assay: Induction of apoptosis in human MG63 cells assessed as late apoptotic cells at 5 uM measured after 12 hrs by annexin V-propidium iodide staining-based flow cytometry (reference value: 0.91 %); assay type: functional; summary of the method: as §1
MG-63 [21] = assay: Induction of apoptosis in human MG63 cells assessed as early apoptotic cells at 5 uM measured after 24 hrs by annexin V-propidium iodide staining-based flow cytometry (reference value: 0.14 to 0.16 %); assay type: functional; summary of the method: as §1
[22] = target: T1, L-lactate dehydrogenase A chain; assay: Inhibition of LDHA in human MG63 cells assessed as increase in oxygen consumption rate incubated for 4 hrs by seahorse XFe96 analyser based assay; assay type: cell-based; details: MG-63
MG-63 [23] = assay: Induction of apoptosis in human MG63 cells assessed as late apoptotic cells at 10 uM measured after 24 hrs by annexin V-propidium iodide staining-based flow cytometry (reference value: 1.44 %); assay type: functional; summary of the method: as §1
MG-63 [24] = assay: Induction of apoptosis in human MG63 cells assessed as necrotic cells at 10 uM measured after 24 hrs by annexin V-propidium iodide staining-based flow cytometry (reference value: 2.10 %); assay type: functional; summary of the method: as §1
[25] = target: T1, L-lactate dehydrogenase A chain; assay: Inhibition of LDHA in human MG63 cells assessed as reduction in proton production rate at 2 to 10 uM incubated for 4 hrs by seahorse XFe96 analyser based assay; assay type: cell-based; details: MG-63
MG-63 [26] = assay: Induction of apoptosis in human MG63 cells assessed as late apoptotic cells at 5 uM measured after 18 hrs by annexin V-propidium iodide staining-based flow cytometry (reference value: 0.91 %); assay type: functional; summary of the method: as §1
MG-63 [27] = assay: Induction of apoptosis in human MG63 cells assessed as necrotic cells at 5 uM measured after 24 hrs by annexin V-propidium iodide staining-based flow cytometry (reference value: 0.84 to 2.10 %); assay type: functional; summary of the method: as §1
MG-63 [28] = assay: Induction of apoptosis in human MG63 cells assessed as early apoptotic cells at 2 uM measured after 24 hrs by annexin V-propidium iodide staining-based flow cytometry (reference value: 0.16 %); assay type: functional; summary of the method: as §1
MG-63 [29] = assay: Induction of apoptosis in human MG63 cells assessed as viable cells at 5 uM measured after 18 hrs by annexin V-propidium iodide staining-based flow cytometry (reference value: 98.11 %); assay type: functional; details: MG-63, 18 h, read-out: Activity; summary of the method: as §1
MG-63 [30] = assay: Induction of apoptosis in human MG63 cells measured after 24 hrs by annexin V-propidium iodide staining-based flow cytometry; assay type: functional, cell-based; summary of the method: as §1

Kd [3]: 2.41 µM | inhibition [6]: Active | IC50 (U2OS): 3.7 µM | inhibition [12]: Active | inhibition [13]: 91.2% | EC50 [17]: 0.67 µM | inhibition [22]: Dose-dependent effect | inhibition [25]: Active
Compound: Cc1c(C(=O)Nc2ccccc2)[n+]([O-])cn1-c1ccc2[nH]c(CC(C)C)nc2c1
IC50 (HOS): 4.6 µM | viability at 5 µM (MG-63 [1]): 92.3% | IC50 (MG-63 [2]): 2.93 µM | Activity (MG-63 [4]): 3.55% | IC50 (SAOS-2): 5.1 µM | viability at 10 µM (MG-63 [5]): 66.2% | Activity (MG-63 [7]): Tde | Activity (MG-63 [8]): 2.3% | Activity (MG-63 [9]): 12.28 - 19.86% | Activity (MG-63 [10]): 1.54% | viability at 2 µM (MG-63 [11]): 94.8% | Activity (MG-63 [14]): 1.32% | viability at 5 µM (MG-63 [15]): 66.6 to 78.3% | Activity (MG-63 [16]): 0.34% | Activity (MG-63 [18]): 4.56% | Activity (MG-63 [19]): 3.21% | Activity (MG-63 [20]): 5.08% | Activity (MG-63 [21]): 1.1 - 3.47% | Activity (MG-63 [23]): 20.03% | Activity (MG-63 [24]): 10.19% | Activity (MG-63 [26]): 10.37% | Activity (MG-63 [27]): 8.3 - 10.1% | Activity (MG-63 [28]): 0.4% | viability at 5 µM (MG-63 [29]): 83.8% | Activity (MG-63 [30]): Dose-dependent effect

Kd [3]: 6.41 µM | IC50 (U2OS): 14.9 µM | inhibition [13]: > 50% | EC50 [17]: 3.03 µM
Compound: COc1ccc(-n2c[n+]([O-])c(C(=O)Nc3ccccc3)c2C)cc1N1CCCCS1(=O)=O
IC50 (HOS): 10.2 µM | IC50 (MG-63 [2]): 6.47 µM | IC50 (SAOS-2): 7.5 µM

Kd [3]: 9.85 µM | IC50 (U2OS): 9.5 µM | inhibition [13]: > 50% | EC50 [17]: 3.26 µM
Compound: Cc1c(C(=O)Nc2ccccc2)[n+]([O-])cn1-c1ccc2occc(=O)c2c1
IC50 (HOS): 12.5 µM | IC50 (MG-63 [2]): 6.1 µM | IC50 (SAOS-2): 13.6 µM
